Screens: PubChem, several laboratories
Rpn11 inh = Rpn11 (human) deubiquitinase inhibition. inhibition, % at 20 µM. hit rate 0.59% among 360,000. human 26S proteasome, Ub4-pepOG fluorescence polarization; 20S core pre-blocked with epoxomicin. AID 588493. O00487;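 active = inhibition at 20 µM, scaled to each plate's controls, above about 33%, limit read from the data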
Target sequence (O00487 whole entry, looked up): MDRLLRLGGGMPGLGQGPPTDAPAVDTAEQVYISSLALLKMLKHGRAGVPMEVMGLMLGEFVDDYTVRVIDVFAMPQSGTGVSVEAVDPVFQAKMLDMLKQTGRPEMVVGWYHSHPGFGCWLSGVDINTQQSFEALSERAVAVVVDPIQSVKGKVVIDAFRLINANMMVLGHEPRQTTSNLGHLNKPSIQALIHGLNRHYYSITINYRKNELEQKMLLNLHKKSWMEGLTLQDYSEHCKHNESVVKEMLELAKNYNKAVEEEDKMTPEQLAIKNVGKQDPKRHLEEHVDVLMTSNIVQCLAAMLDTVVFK
TPT1 inhibitor = blocks Candida albicans tRNA 2'-phosphotransferase; recombinant caTPT1, FP RNA substrate dephosphorylation; inhibition, % at 5 µM; hit rate 0.81% among 300,000;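 active = inhibition above the mean of all tested compounds plus 3 SD, set per screening campaign, cut at about 24% in these data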
HNF4A DNA FP = change in binding of human HNF4 alpha to DNA; activity change, % at 10 µM; HNF4a-FITC DNA binding, fluorescence polarization, 1 h; AID 1224865; hit rate 0.3% among 360,000; P41235; in the data active = activity change above about 30%, passing the limit was not always enough
NadD block = NadD (S. aureus) enzyme inhibition; purified NadD enzyme, colorimetric absorbance read-out; inhibition, % at 20 µM; hit rate 0.78% among 360,000; in the data active = inhibition above about 26%
PP1 inh = blocks human PP1-alpha phosphatase, a PP5 counter-screen; inhibition, % at 6.7 µM; AID 2235; purified PP1alpha, OMFP fluorescence; P62136; hit rate 0.9% among 320,000;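 active = inhibition above the mean inhibition of all tested compounds plus 3 SD, computed separately for each screening campaign, cut at about 15% in these data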
CSN inh = inhibitors of human CSN-mediated cullin deneddylation. Q92905. Purified CSN, SCF-Nedd8-OG deneddylation, fluorescence polarization. inhibition, % at 12.5 µM. hit rate 0.38% among 360,000;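 active = pattern-corrected inhibition above about 35%, with an unprinted fluorescence ratio check between 0.5 and 1.5, limit read from the data, passing the limit was not always enough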
Target sequence (Q92905 whole entry, looked up, one chain of several): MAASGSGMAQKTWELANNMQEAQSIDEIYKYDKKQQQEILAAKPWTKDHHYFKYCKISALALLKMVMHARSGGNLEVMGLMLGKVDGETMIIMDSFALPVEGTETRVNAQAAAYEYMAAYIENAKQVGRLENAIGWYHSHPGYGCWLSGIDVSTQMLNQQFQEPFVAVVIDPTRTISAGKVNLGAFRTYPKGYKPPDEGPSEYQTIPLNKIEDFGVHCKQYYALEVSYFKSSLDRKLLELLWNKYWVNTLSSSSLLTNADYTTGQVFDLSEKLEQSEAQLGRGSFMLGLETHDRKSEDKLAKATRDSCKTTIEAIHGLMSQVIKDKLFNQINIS
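Assay system: Purified human Csn5 enzyme expressed in HEK293T cells | Amount: Enzyme 0.24 nM | Measured by: Fluorescence polarization readout | Medium: Tris/NaCl/DTT buffer, pH 7.5 | Compound dosing: One concentration, 12.5 µM, 0.25% DMSO | Times: 90 min incubation of compound, enzyme and substrate at room temperature | Control set: no-enzyme wells high, enzyme-with-substrate wells low | Read-out: % inhibition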
Rpn11 confirm = confirmation of human proteasome Rpn11 inhibitors. hit rate 29% among 1,900. shares compounds with Rpn11 inh. purified human 26S proteasome, Ub4-pepOG fluorescence polarization; proteasome pretreated with epoxomicin. inhibition, % at 20 µM
MMP-2 counter = MMP-2 (human) inhibition counter-screen | shares compounds with Rpn11 inh | recombinant MMP-2, FRET peptide cleavage fluorescence | inhibition, % at 20 µM | hit rate 4% among 1,900 | AID 602330;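 also: human MMP-2 activated beforehand with APMA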
Thrombin FP = thrombin (bovine) inhibition counter-screen | shares compounds with Rpn11 inh | bovine thrombin cleavage of Ub4-pepOG, fluorescence polarization | inhibition, % at 20 µM | hit rate 13% among 1,900 | AID 602333;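 active = mean inhibition at least 40% at 20 µM, or signal 3 deviations below plate average, so some actives read negative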
A number is an active result; – = inactive; · = no result shown; + = active, no number; ! = not confirmed by another sample. A selection: hits, their analogues and other compounds. The true share with any hit is near 2.7%. Rule as the data show it, unless noted: active = inhibition above about 40%; inactive = the rest.

SMILES	Rpn11 inh	TPT1 inhibitor	HNF4A DNA FP	NadD block	PP1 inh	CSN inh	Rpn11 confirm	MMP-2 counter	Thrombin FP
COc1ccc(C(CNC(=O)c2cccc(S(=O)(=O)Nc3ccc(F)cc3)c2)N2CCCCC2)cc1 (centres undefined)	–	·	–	–	·	–	·	·	·
COc1ccc(/C=C/C(=O)c2ccc(C(=O)/C=C/c3ccc(OC)c(OC)c3)cc2)cc1OC	56	·	–	–	·	–	–	–	–
Cc1cccc(OCC(=O)NNC(=O)c2cc(S(=O)(=O)N(C)C)ccc2N2CCCC2)c1	42	·	–	–	–	–	–	–	–
COc1cc(NC(=O)c2ccno2)cc(C(=O)Nc2cccc(C(F)(F)F)c2)c1	–	–	–	–	–	–	·	·	·
CC(=O)Nc1sc(C)c(C)c1C(=O)OCC(=O)NCc1ccc(F)cc1	–	·	–	–	–	–	·	·	·
COCc1nnc(NC(=O)c2ccc(S(=O)(=O)N(CC(C)C)CC(C)C)cc2)o1	–	–	–	–	–	–	·	·	·
Cc1ccc2nc(-c3ccc(SCC(=O)Nc4nc(C)cs4)nc3)[nH]c2c1	–	–	–	–	–	–	·	·	·
COC(=O)c1ccc(NC(=O)c2cn(-c3ccccc3)nc2-c2ccncc2)cc1	54	–	–	–	–	–	–	–	–
Cc1ccc(O)c(C(=O)c2cc(C#N)c(=O)n(Cc3ccccc3)c2)c1	39.8	–	–	–	–	–	–	–	–
COc1ccc(-c2ccc3sc4ccccc4c(=O)c3c2)cn1	124	–	–	–	–	–	–	–	–
CC(=O)c1ccccc1NC(=O)Cn1c(=O)cnc2ccccc21	41	–	–	–	–	–	–	–	–
CC(OC(=O)c1cccs1)C(=O)NC1CC1 (centres undefined)	38	–	–	–	–	–	–	–	–
O=C1NC(=S)SC1=Cc1cc(Br)ccc1O	48	·	80	–	·	–	–	–	–
CC(C)C(NC(=O)c1ccc(Cl)cc1)C(=O)NCC1CCCO1 (centres undefined)	–	–	–	–	–	–	·	·	·
COCCNC(=O)c1cc(-c2ccccc2C)nn1CC1CC(c2cccnc2)=NO1 (centres undefined)	–	·	–	–	·	–	·	·	·
CC1(C(=O)Nc2cccc(NS(C)(=O)=O)c2)CCN1CCc1ccccc1 (centres undefined)	–	·	–	–	·	–	·	·	·
CCN1CCN(Cc2ccc(NC(=O)c3ccc(C)c(NC(=O)c4csc(-c5ccncc5)n4)c3)cc2C(F)(F)F)CC1	55	–	–	–	–	–	–	–	–
COc1cccc(OC)c1C(=O)NC(=S)NNC(=O)[C@H]1C[C@@H]1c1ccccc1	–	–	–	–	–	–	·	·	·
C=CCn1sc(=N)c(C#N)c1N	60	–	–	–	–	–	–	–	–
CCC(=O)NC(c1cccs1)c1cc([N+](=O)[O-])c2cccnc2c1O (centres undefined)	40	–	–	–	–	–	48	–	–
CCOC(=O)CCC(=O)N1CCOCCN(C(=O)CCC(=O)OCC)CCOCC1	47	–	–	–	–	–	–	–	–
CCOC(=O)CC(=O)CSc1nc(-c2cccnc2)ccc1C#N	41	–	–	–	–	–	–	–	–
CCOC(=O)c1ccc(-n2cccc2/C=C2\NC(=O)NC2=O)cc1	45.5	·	–	–	–	–	–	–	–
CC(C)(C)Cc1c(-c2cccc(Cl)c2)nc2ccc(Cl)cn12	43	·	–	–	·	–	–	52	–
COc1ccc(Cc2c(C(C)(C)C)nc3ccc(Cl)cn23)c(C)c1	56	·	–	–	·	–	44	–	–
SMILES	Rpn11 inh	TPT1 inhibitor	HNF4A DNA FP	NadD block	PP1 inh	CSN inh	Rpn11 confirm	MMP-2 counter	Thrombin FP
C/C(=N\NC(=O)C(=O)Nc1ccc(C)c(Cl)c1)c1ccncc1	90	–	–	–	–	–	–	–	–
CCOC(=O)c1c(C)[nH]c(C)c1C=O	–	–	–	–	–	–	·	·	·
CN1CCn2cnc(C(=O)N[C@@H](Cc3ccccc3)C(=O)OC(C)(C)C)c2C1=O	–	·	–	–	·	–	·	·	·
COc1ccc(S(=O)(=O)Nc2cccc(-c3ccc(N4CCCCCC4)nn3)c2)cc1OC	–	–	–	–	–	–	·	·	·
CCC(C)c1ccccc1NC(=S)NC(=O)c1ccco1 (centres undefined)	–	–	–	–	–	–	·	·	·
O=c1ccc(NS(=O)(=O)c2ccccc2)cn1Cc1ccc(Cl)c(Cl)c1	36	–	–	–	–	–	–	–	–
CN1/C(=C\C(=S)NC(=O)c2cccc(Br)c2)C(C)(C)c2ccccc21	48.0	–	–	–	–	–	–	–	–
COC(=O)CSc1nc2ccc(NC(=O)CSc3nnnn3Cc3ccccc3)cc2s1	–	–	–	–	–	–	·	·	·
Cc1cccc(OCC(=O)N(C)CC(=O)Nc2cccc(F)c2)c1C	–	·	–	–	–	–	·	·	·
O=C(COc1ccc(/C=N/NC(=O)c2cc3ccccc3o2)cc1Br)Nc1ccccc1	118	–	–	–	–	125	41	–	–
CN(C)c1ccc(C=C2SC(=S)N(Cc3ccco3)C2=O)cc1	·	·	–	–	·	–	·	·	·
CSc1nc2nccc(-c3ccc(-c4ccccc4)cc3)n2n1	60.0	–	–	–	–	–	–	–	–
O=C(O)c1cn(C2CC2)c2cc(N3CCN(S(=O)(=O)c4ccc5c(c4)OCCO5)CC3)c(F)cc2c1=O	102	–	–	–	–	–	–	–	–
CCC(C)(C)C1CCC2(CC1)NC(=O)N(CC(=O)N(C)Cc1ccc3c(c1)OCCO3)C2=O (centres undefined)	–	·	–	–	–	–	·	·	·
O=C(N/N=C\c1ccc(OC(=O)c2cccs2)cc1)c1ccc(Cl)cc1	76	–	–	–	–	–	–	–	–
CCOC(=O)c1c(C)[nH]c(O)c1C=Nc1ccc(Cl)cc1	55	–	–	–	–	–	–	–	–
Cc1ccc(N(CC(=O)N/N=C/c2cccs2)S(C)(=O)=O)cc1	29	–	–	–	–	–	–	–	–
CC1Cc2ccccc2N1CC(=O)Nc1ccc(S(=O)(=O)N(C)C)cc1 (centres undefined)	–	–	–	–	–	–	·	·	·
CCCCN1CC[C@H]2C=CC[C@@H](C(=O)Nc3nccs3)[C@H]2C1=O	–	–	–	–	–	–	·	·	·
CN1/C(=C\C(=O)COC(=O)Cn2nnc(-c3ccccc3)n2)C(C)(C)c2ccccc21	40	–	–	–	–	–	45	–	–
N#C/C(=C\c1ccccc1OCC(=O)O)c1nc2ccccc2[nH]1	–	–	–	–	–	–	·	·	·
O=C(CN1CCN(C(=O)C2CCCO2)CC1)Nc1ccc(F)cc1 (centres undefined)	–	–	–	–	–	–	·	·	·
